Only some compounds are listed: those with a hit (about 6% of all), similar ones and a draw of the others.
Fibroblast inh = blocks proliferation of human lung fibroblasts; LL 47 human lung fibroblast viability, ATP luminescence; active compounds read low; viability, % at 10 µM; 85,000 tested, 1.1% active; AID 719;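 active = viability at or below 50% in the single dose screen; inactive = viability above 50%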;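 note: compound exposure lasted 72 h before the ATP readout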
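test system = LL 47 human lung fibroblasts | amount = 1,150 fibroblasts seeded per well | medium = 15% FBS in IMEM | times = overnight cell rest, 72 h compound treatment at 37 °C | measured by = CellTiter-Glo luminescence measuring cellular ATP | read-out = viability percentage against median untreated-cell control | benchmarks = cell-only wells, no compound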
HUVEC inhibit = inhibitors of human endothelial cell proliferation. HUVEC proliferation, CellTiter-Glo luminescence, 72 h; active compounds read low. viability, % at 10 µM (by protocol). 86,000 tested, 1.1% active. AID 648;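 active = viability at or below 30%; inactive = viability above 30%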
Pyk2 oligo antag = antagonists of human Pyk2 oligomerization. Q14289. z-score (the deposit names both 25 µM and 10 µM). AID 1347419. 99,000 tested, 0.83% active. Q293 cells, Pyk2 FERM NanoBiT luminescence; active compounds read low;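 active = Z-score of -3 or lower, scaled per plate to the spread of control and sample wells; inactive = z-score above -3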;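 note: negative z-score means lost luminescence so less FERM oligomerization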
Jurkat viability = cytotoxicity toward Jurkat cells. inhibition, % at 4 µM. 56,000 tested, 1.2% active. Jurkat E6.1 viability, ATP luminescence, 48 h. AID 463;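 active = inhibition above the mean inhibition of all tested compounds plus 3 SD, cut at about 28% in these data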
cytoskel mod = cytoskeleton assembly modification. HUVEC TNFa F-actin phalloidin imaging, high content. inhibition, % at 2 µM. 91,000 tested, 0.18% active;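 active = inhibition above the batch mean plus 3 SD and confirmed as a hit by visual image inspection, cut at about 30% in these data, passing the limit was not always enough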
H69AR inhibit = blocks growth of human H69AR lung tumor cells; 85,000 tested, 6% active; H69AR lung tumor viability, ATP luminescence, 72 h; active compounds read low; AID 598; viability, % at 10 µM;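 active = viability at or below 40%; inactive = viability above 40%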;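 note: multidrug resistant small cell line overexpressing MRP-1 efflux transporter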
Of the large screens only hits and unclear results are named; the others gave an inactive call.

N#C/C(=C\c1ccc(N2CCOCC2)o1)c1nc2ccccc2[nH]1	H69AR inhibit 20 (no result: Jurkat viability)
CC(C)(C)NC(=O)C(c1ccc(F)cc1)N(Cc1ccco1)C(=O)Cn1nnc(-c2cccs2)n1 (centres undefined)	none (no result: Jurkat viability)
CC(Oc1ccc(Cl)cc1Cl)C(=O)Nc1cccnc1 (centres undefined)	none (no result: Jurkat viability)
COc1cccc(-c2nn(C)c3sc(C(=O)N4CCOCC4)cc23)c1	none (no result: Pyk2 oligo antag)
O=C(Nc1cc(C(F)(F)F)ccc1N1CCOCC1)c1ccc(F)cc1	none (no result: Jurkat viability)
CCCC(c1nnnn1CCc1ccccc1)N1CCC(C(N)=O)CC1 (centres undefined)	none (no result: Jurkat viability)
O=C(c1cc(-c2ccncc2)nc2ccccc12)N1CCN(c2ccccn2)CC1	H69AR inhibit 19 (no result: Jurkat viability)
COC(=O)c1cnn2c(C(F)(F)F)cc(-c3ccc(F)cc3)nc12	none
COc1ccc(N2CCN(C(=O)CSc3nnc4c(C)cc5c(C)cc(C)cc5n34)CC2)cc1	none (no result: Fibroblast inh, HUVEC inhibit, Jurkat viability, H69AR inhibit)
COc1ccc(N2C3=C(CC4=C2CC(C)(C)CC4=O)C(=O)CC(C)(C)C3)cc1	Fibroblast inh 6.0, HUVEC inhibit 10 (no result: Jurkat viability)
Nc1cc(N)nc(SCCOc2ccccc2F)n1	none (no result: cytoskel mod)
Cc1ccc(NC(=O)CS(=O)CC(=O)Nc2ccc3c(c2)OCO3)cc1Cl (centres undefined)	none
Nc1c(C(O)(C(F)(F)F)C(F)(F)F)cc(C(O)(C(F)(F)F)C(F)(F)F)c2ccccc12	H69AR inhibit 25 (no result: Jurkat viability)
Cc1ccc(NC(=O)CSc2nc3ccccc3c(=O)n2CCCN2CCCCC2)cc1C	Fibroblast inh 3.0, HUVEC inhibit 13, H69AR inhibit 2.2 (no result: Jurkat viability)
C=CCn1c2ccccc2c2nnc(SCN3C(=O)c4ccccc4C3=O)nc21	none (no result: Fibroblast inh, HUVEC inhibit, Jurkat viability, H69AR inhibit)
O=C(c1ccccc1-c1ccccc1)N1CCN(c2ccccn2)CC1	Jurkat viability 84, H69AR inhibit 19
Cn1c(Cl)cnc1C1CC(=O)c2cc(Cl)ccc2O1 (centres undefined)	Fibroblast inh 16.1, H69AR inhibit 0.2 (no result: Jurkat viability)
COCCN(CCOC)C(=O)c1sc2nc(-c3ccccc3)cn2c1C	none
O=C(CSc1nc2ccccc2[nH]1)Nc1cc(C(F)(F)F)ccc1N1CCOCC1	H69AR inhibit 31
Cc1ccc(C(=O)N2CCN(C3c4cccc5cccc(c45)C3NS(=O)(=O)c3ccccc3)CC2)cc1 (centres undefined)	none (no result: Jurkat viability)
O=C(NC1CCCCC1)C(c1ccc2ncccc2c1)N(Cc1ccccc1)C(=O)c1cccs1 (centres undefined)	Pyk2 oligo antag -4 (no result: Fibroblast inh, HUVEC inhibit, Jurkat viability, H69AR inhibit)
COC(=O)c1cccc(NC(=O)c2ccc(S(=O)(=O)N3CCN(C)CC3)cc2)c1	none
COc1cc2c3nnc(-c4ccc(F)cc4)c-3cn(Cc3ccc(F)cc3)c2cc1OC	Fibroblast inh 10, HUVEC inhibit 2.6, H69AR inhibit -0.4 (no result: Pyk2 oligo antag, Jurkat viability)
Cc1cc(C)c2c(-n3cccc3)c(C(=O)O)sc2n1	none
Cc1cccc(NC(=S)NC(=O)/C=C/c2ccco2)n1	H69AR inhibit 33 (no result: Jurkat viability)
Cc1ccc(C(C)C)c(OCC(=O)Nc2ccccc2N2CCN(C)CC2)c1	H69AR inhibit 35
CCOc1ccc(-c2nc(N)nc(C)c2-c2ccc(OC)c(OC)c2)c(O)c1	none (no result: cytoskel mod)
O=C(NC1CCCCC1)C(c1ccc2ncccc2c1)N(Cc1ccc2c(c1)OCO2)C(=O)c1cccs1 (centres undefined)	Pyk2 oligo antag -3.6 (no result: Fibroblast inh, HUVEC inhibit, Jurkat viability, H69AR inhibit)
O=C(Nc1cnn(C23CC4CC(CC(C4)C2)C3)c1)c1cnn2c(C(F)(F)F)cc(-c3ccco3)nc12	none
CCC(C)(C)n1nnnc1C(c1cc2cc(C)cc(C)c2[nH]c1=O)N1CCN(Cc2ccc3c(c2)OCO3)CC1 (centres undefined)	Fibroblast inh 25, H69AR inhibit 8.6 (no result: Jurkat viability, cytoskel mod)
CCCn1c(NCCO)nc2ccccc21	none (no result: Jurkat viability)
Cc1ccccc1NC(=O)N(CCc1nc2ccccc2[nH]1)Cc1ccccc1	H69AR inhibit 16 (no result: Jurkat viability)
Oc1ccc(Cl)cc1-c1cc(-c2cccc(Br)c2)n[nH]1	H69AR inhibit 4.2 (no result: Jurkat viability)
CN1CCN(S(=O)(=O)c2ccc(NC(=O)Nc3cccc(Cl)c3)cc2)CC1	HUVEC inhibit 3.2, H69AR inhibit 35
CS(=O)(=O)N(CC(O)Cn1c2ccccc2c2ccccc21)c1ccccc1 (centres undefined)	H69AR inhibit 30.4
O=C(CSc1nc2ccccc2[nH]1)Nc1ccccc1N1CCOCC1	none
Cc1ccc(C2CC(c3ccccc3)=NN2C(=S)Nc2ccccc2)o1 (centres undefined)	none (no result: Fibroblast inh, HUVEC inhibit, Jurkat viability, H69AR inhibit)
CC(=O)N(C(C)=O)S(=O)(=O)c1ccc(N=NN2CCOCC2)cc1	none (no result: Fibroblast inh, HUVEC inhibit, Jurkat viability, cytoskel mod, H69AR inhibit)
CCOC(=O)CN(C(=O)Cn1nnc(-c2ccc(OC)cc2)n1)C(C(=O)NC1CCCC1)c1ccc(F)cc1 (centres undefined)	none (no result: Jurkat viability)
O=C(NCC1CCCO1)C(c1ccc(F)cc1)N(Cc1ccc(F)cc1)C(=O)Cn1nnc(-c2cccs2)n1 (centres undefined)	H69AR inhibit 40 (no result: Jurkat viability)
CCOc1ccc(C(=O)N2CCCCCC2)cc1	none
CCCOc1ccc(N2CC(C(=O)Nc3ccccc3F)CC2=O)cc1 (centres undefined)	none
CCCc1nnc(SCc2ccc(OC)cc2)n1N	none
CCOC(=O)Nc1c(C(=O)OC)[nH]c2cc(OC)ccc12	Jurkat viability 43, H69AR inhibit 18

Source: PubChem
